Compound activity deposited in PubChem BioAssay by several laboratories.
Cardio protect: myocardial damage modulation in H9c2 cells | protection from H2O2 cell death, % at 20 µM | AID 588492 | 0.63% of 360,000 active | H9c2 cardiomyocytes, H2O2 injury protection, ATPLite, 2 h;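 active = compounds giving at least 50% protection of heart cells from peroxide-induced death in the single-dose screen, raw or plate-pattern-corrected value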;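 also: 0% = DMSO wells with peroxide and 100% = DMSO wells without peroxide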
SENP1 inh: blocks the human SENP1 SUMO protease catalytic domain | Q9P0U3 | 0.21% of 360,000 active | recombinant SENP1 catalytic domain, CyPet-SUMO1-YPet FRET cleavage | inhibition, % at 10 µM;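 active = inhibition at least 30% at 10 µM, raw YFP signal under a set limit, fluorescence ratio 0.5 to 1.5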;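 also: 0% = enzyme with DMSO and 100% = no enzyme wells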
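Assay system – human recombinant His6-tagged SENP1 catalytic domain enzyme · Input – SENP1 enzyme, 20 pM final · Buffer or medium – Tris pH 8 buffer plus EDTA, NaCl, BME, BSA, NP40, catalase · Schedule – 50 min reaction at room temperature · Technique – FRET read of cyan and yellow fluorescence · Control set – no-enzyme wells low, DMSO-plus-enzyme wells high control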
FAS-TE inh: inhibitors of human fatty acid synthase thioesterase domain. recombinant FAS-TE, OMFH fluorogenic substrate, fluorescence endpoint. inhibition, % at 15 µM. 0.67% of 360,000 active;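 active = compounds whose normalised, plate-corrected inhibition of enzyme fluorescence in the single-dose primary screen is 50% or more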;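 also: 0% = DMSO with enzyme and 100% = substrate without enzyme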
Arrestin-AP2 inh: blocks beta-arrestin peptide binding to AP2 adaptin. inhibition, % at 10 µM. 0.31% of 340,000 active. FITC-arrestin peptide / GST-AP2 beads, flow cytometry; AP2 beta2 appendage carries R879A mutation;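 active = inhibition above a set limit, near 3 SD of compounds lacking own fluorescence, cut at about 54% in these data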;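 also: plate controls were DMSO wells for no effect and 5 µM unlabelled arrestin peptide for full effect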
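System: GST-tagged AP2 beta2-adaptin appendage (R879A) on 4 µm glutathione beads / Reagent: FITC-arrestin peptide, 50 nM / Detection: HyperCyt-sampled flow cytometry, FL1 channel, ex 488/em 535 nm / Timing: 12 min plus 1 h, RT / Buffer or medium: PBS plus Tween 20 (0.05%) and BSA (0.1%)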
NR3A LBD binder: modulators (binders) of human NR3A ligand-binding domain; NR3A LBD differential scanning fluorimetry, Tm shift; 0% = protein alone, 100% = glycine-bound protein; Tm shift relative to glycine control, % at 25 µM; 2.5% of 340,000 active;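 active = melting temperature shift of at least 10% of the positive control shift, at one fixed dose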
iPSC survival up: hiPSC single-cell survival enhancement | ATPlite luminescence; 100% = ROCK inhibitor wells, 0% = DMSO | survival enhancement, % at 20 µM | 0.044% of 360,000 active | AID 602274; in the data active = survival enhancement above about 18%;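 also: cells exposed to compounds for 16 hours before the ATP read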
FAS-TE inh conf: FAS thioesterase (human) inhibition, confirmation; shares compounds with FAS-TE inh; AID 624325; inhibition, % at 15 µM; recombinant FAS-TE, OMFH fluorogenic substrate, fluorescence; 45% of 2,300 active;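 active = compounds inhibiting the enzyme by at least 50% at 15 µM in any one of the replicates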;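 also: 0% = enzyme with DMSO only and 100% = wells lacking enzyme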
An asterisk follows results filed as active; . = no result shown. Most compounds without a hit are left out; they make up all but 4% or so of the library.

SMILES	Cardio protect	SENP1 inh	FAS-TE inh	Arrestin-AP2 inh	NR3A LBD binder	iPSC survival up	FAS-TE inh conf
COc1ccc(-c2csc(N3C(=O)C4C5c6ccccc6C(c6ccccc65)[C@@H]4C3=O)n2)cc1 (some centres undefined)	-6.5	-2.3	58.8*	-1.1	-2.4	0.8	12.5
CCOC1=C2CN(S(=O)(=O)c3ccc(C)cc3)[C@H](c3cccc(Cl)c3)C[C@H]2[C@H]2C(=O)N(c3ccccc3)C(=O)[C@H]2C1	-1.9	0.9	81.1*	.	.	2.3	18.9
COc1cc2c(cc1NC(=O)C(C)N1CCN(S(=O)(=O)c3ccccc3[N+](=O)[O-])CC1)oc1ccccc12 (centres undefined)	-0.8	-9.6	53.7*	4.3	-2.9	-1.2	12.5
O=S(=O)(Nc1ccc(N=Nc2ccc(O)c3ccccc23)cc1)c1ccccc1	-7.6	5.0	39.2	36.6	8.3	-1.0	.
CC1CCCCc2nc3c(c(=O)n21)CCCC3 (centres undefined)	2.0	-0.2	-0.7	.	.	1.0	.
COc1ccc([C@@H]2[C@@H]3C(=O)N(C(C)(C)C)C(=O)[C@@H]3[C@]3(Cc4ccc(Cl)cc4)C(=O)N(c4ccc(Br)cc4)C(=O)N23)cc1	-2.8	0.8	87.6*	-2.8	-6.6	-1.1	55.0*
CN1C2C=CC(=O)C1C1C(=O)N(c3ccccc3)C(=O)C12 (centres undefined)	0.1	0.4	-4.7	.	.	-1.5	.
O=C(Nc1ncc(S(=O)(=O)c2ccc([N+](=O)[O-])cc2)s1)c1cccc2ccccc12	-14.9	3.1	55.8*	14.3	10.8*	4.5	6.6
C=CCOc1c(/C=N\NC(N)=O)cccc1OC	-1.2	1.2	-6.2	25.9	1.9	-0.6	.
COc1cccc(C(O)c2ncc(-c3ccccc3Cl)[nH]2)c1 (centres undefined)	-3.5	0.7	-3.9	.	.	-0.2	.
O=[N+]([O-])c1cccc(S(=O)(=O)Nc2nc3ccccc3nc2Nc2cccc(S(=O)(=O)N3CCCCC3)c2)c1	-29.4	1.3	82.5*	-5.9	-4.3	1.5	16.8
CCOc1ccc(NC(=O)c2cc([N+](=O)[O-])ccc2N2CCOCC2)cc1	-2.0	-0.2	55.0*	6.1	-4.8	0.1	64.9*
COc1ccc(C2=NN(C(=O)c3ccc(Cl)c([N+](=O)[O-])c3)C(c3ccccc3)C2)cc1 (centres undefined)	-4.0	2.3	56.4*	-12.1	-1.2	-1.6	-1.4
O=c1[nH]c(C2CCN(S(=O)(=O)c3ccc4c(c3)OCCO4)CC2)nc2c1nnn2Cc1cccc(F)c1	-2.9	-1.5	-32.0	23.7	-2.1	-0.5	.
CCOC1=C2CN(S(=O)(=O)c3ccc(C)cc3)[C@H](c3cccc4ccccc34)C[C@H]2C(C#N)(C#N)C(C#N)(C#N)C1	-6.6	-73.4	63.2*	.	.	-1.4	29.5
COc1ccccc1-c1csc(C(O)c2ccc(F)cc2)n1 (centres undefined)	-13.3	-0.1	4.4	.	.	-1.4	.
O=C(OC(c1ccccc1)c1nccc2ccccc12)c1cc([N+](=O)[O-])cc([N+](=O)[O-])c1 (centres undefined)	-4.9	1.8	50.1*	-14.0	-3.5	-1.5	43.0
O=C(NCc1ccc(Cl)cc1)C1=Cc2cc(Cl)ccc2OC1	-6.7	0.0	63.5*	0.7	0.8	1.1	40.4
Cc1nc(Sc2ccccc2)c(C#N)c(C)c1[N+](=O)[O-]	-4.8	0.2	59.4*	9.2	2.2	-0.2	46.2*
Cc1ccc(O)c(NC(=S)NC(=O)/C=C/c2ccco2)c1	3.7	1.9	-5.4	-11.4	-9.9	0.8	.
O=C(c1nn2c(C(F)(F)F)cc(-c3cccs3)nc2c1Br)N1CCCc2ccccc21	-5.4	-24.8	58.7*	15.3	0.2	0.2	13.0
CCCCC(=O)N(C)c1c(C)nc2ccc(C(=O)N3CCN(c4ccccc4)CC3)cn12	-1.0	-0.6	-8.5	.	.	0.5	.
O=C(O)CCCC(=O)Nc1cccc(-c2nc3ccccc3[nH]2)c1	3.1	1.3	-4.5	34.4	0.2	-2.2	.
C[C@]12C(=O)N(c3ccc(F)cc3)C(=O)N1[C@H]1c3ccccc3OC[C@@H]1[C@H]2c1ccccc1	-10.3	2.7	89.3*	-15.5	0.2	-2.4	29.6
COc1ccccc1CNC(=O)Nc1nc(C(N)CCc2ccccc2)cs1 (centres undefined)	-9.3	0.3	-6.6	.	.	-4.4	.
SMILES	Cardio protect	SENP1 inh	FAS-TE inh	Arrestin-AP2 inh	NR3A LBD binder	iPSC survival up	FAS-TE inh conf
O=C(NCCOc1ccccc1)c1cc([N+](=O)[O-])ccc1N1CCOCC1	8.2	-0.4	57.0*	2.4	-0.3	0.6	29.5
CC(C)(C)OC(=O)N[C@@H](CCCCNC(=O)OCc1ccccc1)c1nnc([C@H](CCCCNC(=O)OCc2ccccc2)NC(=O)OC(C)(C)C)o1	1.5	0.8	65.5*	29.4	0.9	-2.1	27.0
O=C(O)/C(=C/c1ccc(Cl)c([N+](=O)[O-])c1)c1ccc(S(=O)(=O)N2CCCCC2)s1	9.5	4.0	55.8*	-4.2	-14.8	0.6	52.9*
CCOC1=C2CN(S(=O)(=O)c3ccc(C)cc3)[C@@H](c3cccc4ccccc34)C[C@H]2[C@H]2C(=O)N(c3ccccc3)C(=O)[C@H]2C1	6.1	7.8	87.7*	.	.	0.3	6.0
O=C(Nc1cccc(Cl)c1)Nc1ccccc1C(=O)O	-13.6	4.5	-9.8	2.3	3.9	-0.4	.
Cc1ccc(C(NC(=O)C2CCN(CCOc3ccccc3)CC2)c2ccccn2)cc1 (centres undefined)	9.1	-3.7	-1.3	.	.	-0.8	.
Cc1ccc(OCc2nc3ccccc3n2C(C)C(=O)Nc2c(C)cccc2C)cc1 (centres undefined)	.	-8.2	.	.	.	.	.
Cc1cccc(-c2cnc(C(O)c3ccc(F)c(C)c3)[nH]2)c1 (centres undefined)	-16.7	0.3	-2.3	.	.	1.2	.
CCn1c(Cl)c(C=O)s/c1=N\S(=O)(=O)c1ccccc1	-12.3	3.6	75.6*	9.5	0.1	43.6*	32.8
COc1ccccc1[C@@H]1C(c2ccccc2)=NN(c2ccccc2)[C@H]1C(=O)N1CCOC1=O	-7.2	-72.6	54.9*	12.1	-4.7	-2.1	21.4
O=C(Nc1nnc([C@@H]2C[C@H](O)[C@@H](CO)O2)s1)Nc1ccccc1Oc1ccccc1	2.4	-2.1	-6.1	.	.	0.3	.
Cn1cc(/C=C/C(=O)c2ccccc2)c2ccccc21	-14.0	-37.8	8.4	0.0	1.1	-0.2	.
O=C(Nc1ccc2c(c1)OCO2)c1cc(C2CCCCN2S(=O)(=O)Cc2ccccc2)on1 (centres undefined)	-8.0	2.2	20.2	.	.	1.8	.
